Assay outcomes as filed in PubChem BioAssay.
In the library only some 3.5% were active in any assay of this set; here they are far more common.
RGS4 pot: potentiators or activators of RGS4 | actives 0.92% (n = 310,000) | HEK293 M3R/inducible RGS4, carbachol calcium flux Fluo4; hits give low values | B-score at 10 µM | AID 463111;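 active = B-score of the integrated calcium signal more than 4 SD below the library mean, with starting fluorescence not abnormally high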;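 also: negative B-score means reduced calcium response which marks RGS4 activation or potentiation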
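Material: Inducible-RGS4 HEK293 cells carrying M3 receptor; also added: carbachol at ECmax as muscarinic agonist stimulus; incubation: compound preincubation 20 min at room temperature before agonist; signal: Fluo4-AM (2 µM) calcium-flux fluorescence, kinetic read; measure: integrated calcium ratio converted to B score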
MrgX1 agonist: human MrgX1 receptor agonism, primary screen. MrgX1-HEK293 cells, Fluo-4 calcium fluorescence, agonist mode; hits give high values. AID 588627. Q96LB2. B-score at 10 µM. actives 0.44% (n = 310,000);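 active = calcium response B-score plate-corrected fluorescence ratio at least 3 library SD, with starting fluorescence B-score inside 5 SD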
Target sequence (Q96LB2 whole entry, looked up): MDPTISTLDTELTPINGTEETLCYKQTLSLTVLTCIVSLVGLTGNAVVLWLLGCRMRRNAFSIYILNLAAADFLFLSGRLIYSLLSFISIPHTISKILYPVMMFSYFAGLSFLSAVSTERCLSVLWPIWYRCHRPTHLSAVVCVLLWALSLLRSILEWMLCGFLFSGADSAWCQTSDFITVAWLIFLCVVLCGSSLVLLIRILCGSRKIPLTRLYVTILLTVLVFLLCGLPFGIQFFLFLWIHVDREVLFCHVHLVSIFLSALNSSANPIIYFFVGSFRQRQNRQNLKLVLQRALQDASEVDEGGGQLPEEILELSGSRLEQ
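Material – MrgX1-expressing HEK293 cells · Input – 15,000 cells seeded per well · Dosing – compound as first of three additions · Times – overnight seeding, then 1 h dark dye loading · Measured by – kinetic Fluo-4 NW fluorescence of intracellular calcium · Read-out – B-scored fluorescence response ratio · Benchmarks – positive and negative control wells on each plate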
MrgX1 allo act: human MrgX1 positive allosteric modulation, primary screen | Q96LB2 | MrgX1-HEK293, Fluo-4 calcium flux, FDSS; hits give high values | B-score at 10 µM | actives 0.63% (n = 310,000) | AID 588675;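 active = plate-corrected calcium response at least 3 library SD above typical, normal starting fluorescence, not activating the receptor alone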;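 also: compound read alongside a low EC10 to EC30 dose of BAM8-22 agonist; peak minus trough fluorescence over baseline measured at the second addition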
RGS4 inh: human RGS4 inhibition; actives 0.45% (n = 310,000); AID 463165; HEK293 M3R/RGS4 inducible, Fluo-4 calcium flux; hits give high values; triggered by carbachol at its EC20; B-score at 10 µM; P49798;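 active = B-score, a plate-corrected calcium signal, over three deviations above library mean, with baseline fluorescence within five deviations of library mean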;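 also: RGS4 expression induced by doxycycline in cells with stable M3 receptor; B-score is computed from the integrated fluorescence ratio over baseline after carbachol; higher B-score means a larger calcium signal and so more RGS4 inhibition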
MrgX1 antagonist: blocks BAM8-22 activation of human MrgX1 receptor; AID 588676; Q96LB2; B-score at 10 µM; MRGX1-HEK293 calcium flux, Fluo-4, BAM8-22 antagonism; hits give low values; actives 1.3% (n = 310,000);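 active = calcium-response B-score plate-corrected more than 3 library SD below zero, starting fluorescence within 5 deviations, no agonist response on first addition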;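 also: peak minus trough fluorescence over baseline after final BAM8-22 challenge near maximal dose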
Numbers without * were called inactive; i = inactive; nt = no result shown.

SMILES	RGS4 pot	MrgX1 agonist	MrgX1 allo act	RGS4 inh	MrgX1 antagonist
CSc1ccc(CN2CCC(Oc3cccc(C(=O)N4CCCC4)c3)CC2)cc1	i	i	i	i	i
COc1ccc(S(=O)(=O)Nc2ccc(-n3cccc3)cc2)cc1	i	i	i	i	i
O=S(=O)(c1cccc(-c2csc(N/N=C/c3ccco3)n2)c1)N1CCOCC1	-8.6*	i	i	i	i
CCCCCC[n+]1c(-c2ccccc2)csc1Nc1ccccc1	i	i	i	i	i
Cc1nc2c(C)cccn2c1/C(O)=C1\C(=O)C(=O)N(CCN(C)C)C1c1ccccc1 (configuration not stated)	i	i	i	i	i
COc1cccc(N2C(=O)Nc3ccc(Br)cc3C2(O)C(=O)NCCN(C)C)c1 (configuration not stated)	i	i	i	i	i
CCOc1cc(/C=C2\C(=N)N3N=C(CC)SC3=NC2=O)ccc1OCCOc1ccc(NC(C)=O)cc1	i	i	i	i	i
Cc1ccc(CN(Cc2cc3cccc(C)c3[nH]c2=O)C(=S)NCCCN(C)C)cc1	i	i	9.7*	i	i
Cc1cc(C)c2c3c(oc2n1)C(=O)N(c1cccc(Cl)c1)CC(=O)N3	i	i	i	i	i
Cc1c(CCC(=O)N2CCC(C(=O)O)(c3ccccc3)CC2)c(=O)oc2cc3oc4c(c3cc12)CCCC4	i	i	i	i	-6.2*
C/C(CC(=O)NC1CCCCC1)=N\NC(=O)COc1ccc(C)cc1Br	i	i	i	i	i
Cc1ccccc1/C=C/c1nc2ccccc2c(=O)n1Cc1ccccc1	-7.4*	i	i	i	i
Cc1nn(CC(=O)Nc2ccc(C(C)C)cc2)c(C)c1[N+](=O)[O-]	i	i	i	i	-7.1*
O=C1Nc2ccc(Br)cc2/C1=C/c1ccc(C(=O)O)cc1	i	i	i	8*	i
CC(=O)Nc1ccc(NC(=O)CSc2ncc(C(=O)Nc3ccc(Cl)cc3)c(=O)n2C)cc1	i	i	i	i	i
Cc1cc(C)n(-c2ccc(C(=O)Nc3cc(S(=O)(=O)N(C)C)ccc3Cl)cc2)n1	i	i	i	i	i
O=C(Nc1ccc(O)cc1)c1cccc(Oc2ccc([N+](=O)[O-])cc2)c1	i	i	i	i	-5.9*
CCN(CC)CCn1c(=S)[nH]c2cc(C(=O)N3CC=C(c4ccccc4)CC3)ccc2c1=O	i	i	8.5*	i	i
CCOc1ccc(N(C)S(=O)(=O)c2c[nH]c(C(=O)OC)c2)cc1	i	i	i	i	i
CCCn1c(O)c(N=NC(=O)CNC(=O)c2ccncc2)c2ccccc21	i	i	i	i	i
CCOc1ccc2nc(N3CCC(C(=O)N4CCN(c5ncccn5)CC4)CC3)sc2c1	i	i	i	i	-8.1*
Cc1cccc(NC(=O)Cn2cnc3ccccc3c2=O)c1C	i	i	i	i	i
CC(C)c1ccc(N2C(=O)CSC23C(=O)N2CCCc4cccc3c42)cc1 (configuration not stated)	-7.6*	i	i	i	i
Cc1cc(C)cc(-n2cccc2/C=C2/C(=N)N3C(=NC2=O)SN=C3S(C)(=O)=O)c1	i	i	i	i	i
CC(C)CCn1c(COc2ccccc2)n[nH]c1=S	-7.1*	i	i	i	i
CC1(c2nnc(-c3ccc(Cl)cc3)o2)CC(c2cccc(Cl)c2)=NO1 (configuration not stated)	i	i	i	i	-5.9*
COc1cc(-c2nnc(CSc3nnc(Nc4ccc(C(C)C)cc4)s3)o2)cc(OC)c1OC	i	i	i	i	i
C#CCOCCOCCOCCNc1nc(N2CCN(C(=O)CCCCCCCCCCNC(=O)Cn3cc(CCCCCN)nn3)CC2)nc(N2CCN(C(=O)CCCCCCCCCCNC(=O)[C@@H]([C@H](C)O)n3cc(C)nn3)CC2)n1	nt	i	11*	nt	i
COc1cc(OC)c(C(=O)Nc2ccc(C(=O)c3ccccc3)cc2)cc1OC	-7.2*	i	i	i	i
O=C(/C=C/c1ccco1)NCC(=O)N/N=C/c1ccc(Cl)cc1	i	i	i	i	-5*
